Most compounds without a hit are left out; they make up all but 2.3% or so of the library.
TRPC4 PAM – positive allosteric modulators of TRPC4, primary screen, cell-based, mouse TRPC4beta, HEK293 mu-opioid, Fluo-4 calcium | Short transient receptor potential channel 4 (Mus musculus), Q9QUQ5 | DAMGO EC20, Fluo-4 Ca2+ flux; active compounds read high | B-score at 10 µM | 0.42% of 310,000 active;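 active = B-score of calcium response area above 5 SD of library B-scores, with initial fluorescence ratio within 5 SD of library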;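 note: B-score of integrated fluorescence ratio over time as area under calcium response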
TRPC6 activator – mouse TRPC6 channel activators, primary screen, cell-based, HEK293, membrane potential dye; Short transient receptor potential channel 6 (Mus musculus), Q61143; HEK293-TRPC6 membrane potential dye fluorescence; active compounds read high; B-score at 10 µM; 0.13% of 310,000 active; AID 2550, 2010;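 active = B-score of the integrated fluorescence ratio above library mean plus 3 SD, and starting fluorescence ratio within library mean plus 5 SD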;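 note: higher score means more depolarization so channel activation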
Target sequence (Q61143 whole entry, looked up): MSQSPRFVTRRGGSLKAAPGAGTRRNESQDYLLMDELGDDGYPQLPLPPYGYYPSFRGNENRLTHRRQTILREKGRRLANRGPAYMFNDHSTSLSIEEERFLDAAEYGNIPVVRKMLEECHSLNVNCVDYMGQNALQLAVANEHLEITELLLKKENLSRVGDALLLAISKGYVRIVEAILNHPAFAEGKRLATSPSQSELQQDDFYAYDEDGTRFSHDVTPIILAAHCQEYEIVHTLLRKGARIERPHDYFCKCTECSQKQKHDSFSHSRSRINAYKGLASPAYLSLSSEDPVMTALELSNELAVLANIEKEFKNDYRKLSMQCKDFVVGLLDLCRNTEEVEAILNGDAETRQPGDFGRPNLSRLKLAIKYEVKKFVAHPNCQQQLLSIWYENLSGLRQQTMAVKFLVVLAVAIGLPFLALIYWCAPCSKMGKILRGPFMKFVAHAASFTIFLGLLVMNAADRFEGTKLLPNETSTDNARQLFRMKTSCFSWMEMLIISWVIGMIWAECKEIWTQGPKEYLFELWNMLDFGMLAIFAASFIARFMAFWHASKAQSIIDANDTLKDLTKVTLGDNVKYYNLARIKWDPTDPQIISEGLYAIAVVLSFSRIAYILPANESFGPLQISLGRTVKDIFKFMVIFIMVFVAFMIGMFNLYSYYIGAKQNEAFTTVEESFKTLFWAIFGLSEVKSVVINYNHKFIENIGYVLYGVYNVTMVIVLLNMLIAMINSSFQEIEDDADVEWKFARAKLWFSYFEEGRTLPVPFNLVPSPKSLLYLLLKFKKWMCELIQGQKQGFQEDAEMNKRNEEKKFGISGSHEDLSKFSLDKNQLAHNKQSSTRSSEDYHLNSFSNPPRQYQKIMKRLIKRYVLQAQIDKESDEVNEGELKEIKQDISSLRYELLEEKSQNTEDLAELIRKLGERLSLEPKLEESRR
TRPC4 inh – inhibitors of mouse TRPC4 channel, primary screen, Fluo4 calcium, HEK293 TRPC4beta/mu-opioid cells. DAMGO-evoked Fluo4 calcium flux; active compounds read low. B-score at 10 µM. 0.39% of 300,000 active;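 active = B-score over 3 SD under the library average, no early fluorescence shift, positive overall ratio signal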
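Assay system: Stable TRPC4beta/mu-opioid receptor HEK293 cells | Reagent: DAMGO in two steps, submaximal then maximal | Compound dosing: Single concentration per test compound | Signal: Fluo4 Ca2+ flux fluorescence | Evaluation: Per-well B score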
TRPC4 agonist – activators of mouse TRPC4 channel, primary screen, Fluo4 calcium, HEK293 TRPC4beta/mu-opioid cells | Fluo4 calcium fluorescence; active compounds read high | 0.49% of 310,000 active | B-score at 10 µM | Short transient receptor potential channel 4 (Mus musculus), Q9QUQ5;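 active = B-score above 5 SD of library B-scores, and initial fluorescence ratio not above library mean plus 5 SD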;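 note: positive B-score marks a calcium rise read as TRPC4 activation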
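Material: HEK293 stable line with TRPC4beta plus mu-opioid receptor; technique: Fluo4 calcium-sensitive dye fluorescence, kinetic, 1 Hz baseline; timing: Fluo4 dye loading 45 min at room temperature, 110 s recording; controls: assay buffer as low control, maximal DAMGO as high control; read-out: integrated baseline-normalised fluorescence ratio, converted to per-well B score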
TRPC6 inhibitor – mouse TRPC6 channel inhibitors, primary screen, cell-based, HEK293, membrane potential dye. ACh-evoked depolarization; active compounds read low. 1.1% of 310,000 active. B-score at 10 µM. Short transient receptor potential channel 6 (Mus musculus), Q61143. AID 2553, 2010;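 active = B-score under library mean minus 3 SD, initial fluorescence not abnormally high, positive integrated signal ratio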;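 note: B-score derived from integrated fluorescence ratio over the kinetic read; more negative B-score means stronger inhibition of depolarization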
TRPC4 spec 2 – mouse TRPC4 off-target activity of TRPC6 inhibitors, second screen. shares compounds with TRPC6 inhibitor. HEK293 TRPC4/MOR, membrane potential dye fluorescence; channel activated by saturating DAMGO dose. inhibition, % at 10 µM. 42% of 920 active;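 active = compounds whose fluorescence signal differed from control wells by over 3 SD, either direction, in both duplicate plates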
TRPC4 spec – mouse TRPC4 modulation by TRPC6 hits, confirmation, selectivity assay for TRPC6 inhibitor project, cell-based, HEK293 TRPC4/mu-opioid, membrane potential dye. 61% of 920 active. AID 2777, 2010. activity change, negative = inhibition, % at 10 µM. shares compounds with TRPC6 inhibitor. membrane potential fluorescence;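 active = rise or fall in signal beyond 3 SD of buffer-only wells in both replicate plates, either sign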;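 note: integrated kinetic ratio of fluorescence range over baseline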
HEK293 MPD ctr 2-1 – nonspecific membrane potential effects, parental HEK293, confirmation, counter-screen for TRPC6 inhibitor project, cell-based, second counter screen; shares compounds with TRPC6 inhibitor; parental HEK293 membrane potential dye fluorescence; maximal acetylcholine challenge after compound addition; signal change vs control, % at 10 µM; 31% of 920 active;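 active = membrane potential signal moving either way by over 3 SD of the maximum-effect control, in both duplicate plates, meaning non-specific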
HEK293 MPD ctr-1 – membrane potential modulation in parental HEK293, confirmation, counter-screen for TRPC6 inhibitor project, cell-based | 60% of 920 active | shares compounds with TRPC6 inhibitor | membrane potential signal change, % at 10 µM | parental HEK293 membrane potential dye fluorescence;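 active = membrane potential signal shifting up or down by more than 3 SD of buffer-only wells, on both duplicate plates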
HEK293 MPD ctr-2 – parental HEK293 membrane potential modulation, confirmation, counter-screen for TRPC6 modulator project, cell-based; membrane potential signal change, % at 10 µM; AID 488924, 2010; 51% of 2,400 active; shares compounds with TRPC6 inhibitor; membrane potential dye fluorescence;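 active = membrane potential signal moves up or down beyond 5 SD from buffer-only wells, on both duplicate plates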
HEK293 MPD ctr 2-2 – second check of TRPC6 modulator effects in parental HEK293 cells | shares compounds with TRPC6 inhibitor | membrane potential dye fluorescence; after compound, maximal acetylcholine stimulation | 14% of 2,400 active | inhibition, % at 10 µM | AID 488926;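 active = membrane potential signal drops by more than 5 SD from the mean control signal, in both duplicate plates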;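 note: plate controls were acetylcholine ECmax control wells for no effect and buffer only wells for full effect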
TRPC4/MOR mod – TRPC4 modulation by TRPC6 hit compounds, confirmation, selectivity assay for TRPC6 modulator project, cell-based, HEK293 TRPC4/mu-opioid, membrane potential dye, mouse; shares compounds with TRPC6 inhibitor; membrane potential fluorescence; percent change from control (negative = decrease, positive = increase), % at 10 µM; 69% of 2,400 active; AID 488927, 2010;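 active = membrane potential signal moved up or down beyond 5 SD of buffer control wells, in both duplicate plates, actives on both sides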;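 note: plate controls were assay buffer wells for no effect and DAMGO maximal-effect wells for full effect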
TRPC4 ctr inh 2 – second selectivity test of TRPC6 modulators against mouse TRPC4 | 55% of 2,400 active | inhibition, % at 10 µM | shares compounds with TRPC6 inhibitor | HEK293 TRPC4/mu-opioid, membrane potential dye fluorescence; stimulated with maximal-effect DAMGO;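 active = drop in membrane potential signal beyond 5 SD of the control wells in both duplicate plates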;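 note: TRPC4 counter screen for TRPC6 hits run under conditions tuned for TRPC6 not TRPC4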
TRPC6 block conf – mouse TRPC6 channel inhibitors, confirmation, HEK293 cells, membrane potential dye, duplicate. shares compounds with TRPC6 inhibitor. ACh-evoked depolarization. inhibition, % at 10 µM. 43% of 3,300 active;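 active = fluorescence ratio falls more than 5 SD below the full-stimulation control mean, in both duplicate runs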;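 note: integrated fluorescence ratio of peak minus minimum over baseline after agonist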
TRPC6 act conf – mouse TRPC6 channel activators, confirmation, HEK293 cells, membrane potential dye, duplicate; 11% of 2,800 active; HEK293-TRPC6 membrane potential dye fluorescence, FDSS; shares compounds with TRPC6 inhibitor; AID 488961, 2010; activation, % at 10 µM;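 active = ratio signal rise beyond 5 SD above unstimulated control wells' mean, seen in both duplicate runs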;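 note: plate controls were buffer EC0 wells for no effect and acetylcholine ECmax response for full effect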
* marks the source's active call; other numbers are inactive results.

`CN(C)C(CNC(=O)c1cc(S(=O)(=O)N(C)c2ccccc2)ccc1Cl)c1ccccc1` (stereo not drawn) gave TRPC4 PAM inactive, TRPC6 activator inactive, TRPC4 inh inactive, TRPC4 agonist inactive and TRPC6 inhibitor inactive.
`C=CCc1cc(C)ccc1OCCn1ccnc1` gave TRPC4 PAM inactive, TRPC6 activator inactive, TRPC4 inh inactive, TRPC4 agonist inactive and TRPC6 inhibitor inactive.
O=C(CN1CCCCC1)N1c2ccccc2CCc2ccccc21 was read as TRPC4 PAM inactive, TRPC6 activator inactive, TRPC4 inh inactive, TRPC4 agonist inactive, TRPC6 inhibitor -6.5*, HEK293 MPD ctr-2 100%*, HEK293 MPD ctr 2-2 inactive, TRPC4/MOR mod 17%*, TRPC4 ctr inh 2 inactive and TRPC6 block conf inactive.
Cc1ccc(C)c(N2CCN(C(=O)c3ccc(NS(=O)(=O)c4c(C)noc4C)cc3)CC2)c1 was read as TRPC4 PAM inactive, TRPC6 activator inactive, TRPC4 inh inactive, TRPC4 agonist inactive, TRPC6 inhibitor -6.5*, HEK293 MPD ctr-2 inactive, HEK293 MPD ctr 2-2 inactive, TRPC4/MOR mod -15%*, TRPC4 ctr inh 2 50%*, TRPC6 block conf 74%* and TRPC6 act conf inactive.
NC(=O)COC(=O)c1cc(-c2cccs2)nn1-c1ccccc1 was read as TRPC4 PAM inactive, TRPC6 activator inactive, TRPC4 agonist inactive and TRPC6 inhibitor inactive.
CCCCCOC(=O)c1ccc(NC(=O)c2ccco2)cc1 was read as TRPC4 PAM inactive, TRPC6 activator inactive, TRPC4 inh inactive, TRPC4 agonist inactive, TRPC6 inhibitor -13*, TRPC4 spec 2 inactive, TRPC4 spec inactive, HEK293 MPD ctr 2-1 inactive, HEK293 MPD ctr-1 inactive, TRPC6 block conf inactive and TRPC6 act conf inactive.
Cc1nc(Cl)c(C(=O)NCc2ccccc2)c(C)c1Cl was read as TRPC4 PAM inactive, TRPC6 activator inactive, TRPC4 inh inactive, TRPC4 agonist inactive and TRPC6 inhibitor inactive.
For CSc1ccc(C(=O)C2CCCN(Cc3ccc(N4CCNC4=O)cc3)C2)cc1 (stereo not drawn) the results were TRPC4 PAM inactive, TRPC6 activator inactive, TRPC4 inh inactive, TRPC4 agonist inactive, TRPC6 inhibitor -5.8*, HEK293 MPD ctr-2 inactive, HEK293 MPD ctr 2-2 inactive, TRPC4/MOR mod inactive, TRPC4 ctr inh 2 88%*, TRPC6 block conf 55%* and TRPC6 act conf inactive.
`Nc1nonc1C(=O)NCCN=Cc1cc(Cc2ccccc2)cc(Br)c1O` gave TRPC4 PAM inactive, TRPC6 activator inactive, TRPC4 inh inactive, TRPC4 agonist inactive and TRPC6 inhibitor inactive.
For O=C(c1ccccc1)N(Cc1ccccc1)c1ccccn1 the results were TRPC4 PAM inactive, TRPC6 activator inactive, TRPC4 inh inactive, TRPC4 agonist inactive and TRPC6 inhibitor inactive.
COc1ccc2c(c1)S/C(=C\C(=O)c1ccncc1)N2C was read as TRPC4 PAM inactive, TRPC6 activator inactive, TRPC4 inh inactive, TRPC4 agonist inactive, TRPC6 inhibitor -5.9*, HEK293 MPD ctr-2 100%*, HEK293 MPD ctr 2-2 inactive, TRPC4/MOR mod -67%*, TRPC4 ctr inh 2 34%*, TRPC6 block conf inactive and TRPC6 act conf inactive.
For O=C(O)/C=C/C(=O)NC1CCC(CC2CCC(NC(=O)/C=C/C(=O)O)CC2)CC1 (stereo not drawn) the results were TRPC4 PAM inactive, TRPC6 activator inactive, TRPC4 inh inactive, TRPC4 agonist inactive and TRPC6 inhibitor inactive.
For c1ccc(Nc2nc(NCC3CCCO3)c3ccccc3n2)cc1 (stereo not drawn) the results were TRPC4 PAM inactive, TRPC6 activator inactive, TRPC4 inh -6*, TRPC4 agonist inactive, TRPC6 inhibitor -8.8*, TRPC4 spec 2 31%*, TRPC4 spec -15%*, HEK293 MPD ctr 2-1 inactive, HEK293 MPD ctr-1 -135%*, TRPC6 block conf 53%* and TRPC6 act conf inactive.

Compound activity: PubChem, Johns Hopkins Ion Channel Center
